Data on 26 molecules can be found in ChEMBL document CHEMBL3585257, “Structure-Activity Relationship Studies of 3-epi-Deoxynegamycin Derivatives as Potent Readthrough Drug Candidates” (ACS Med Chem Lett, 2015).

Values after ≈ are worked out from the molar mass of the structure shown.

Data set [1] has as its system COS-7. Kind of data set: Mutation read through activity in african green monkey COS7 cells transfected with dual-reporter plasmid encoding beta-galactosidase and luciferase genes connected with TGA-containing mouse mdx gene exon 23 nucleotide sequence as premature termination codon assessed as ratio of luciferase activity to beta-galactosidase activity at 200 uM incubated for 48 hrs at 37 degC relative to basal level. Format: functional, Chlorocebus aethiops. An outline of the steps: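 COS-7 cells transfected with a dual-reporter plasmid: constitutive β-galactosidase upstream of a TGA premature stop codon, luciferase downstream. Compounds tested at 200 μM. Lysate luciferase/β-galactosidase activity ratio expressed relative to untreated (D-MEM) basal level = 1; some series normalized to a reference compound instead. Triplicate, mean ± SD.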

The nature of data set [2]: Mutation read through activity in human cell-free protein synthesis system containing beta-galactosidase and luciferase genes connected with TGA-containing mouse mdx gene exon 23 nucleotide sequence as premature termination codon assessed as ratio of luciferase activity to beta-galactosidase activity at 20 uM incubated at 37 degC for 3 hrs relative to basal level. An outline of the steps: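 Cell-free translation of the β-galactosidase–TGA–luciferase dual reporter with compound at 20 μM. Readthrough given as luciferase/β-galactosidase ratio relative to no-compound control (= 1). n = 3, mean ± SD.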

For data set [3], the system named is COS-7. The experiment in a line: Mutation read through activity in african green monkey COS7 cells transfected with dual-reporter plasmid encoding beta-galactosidase and luciferase genes connected with TGA-containing mouse mdx gene exon 23 nucleotide sequence as premature termination codon assessed as ratio of luciferase activity to beta-galactosidase activity at 20 uM incubated for 48 hrs at 37 degC relative to basal level. Format: functional, Chlorocebus aethiops.

Data set [4] can be described thus: Stability in absence of porcine liver esterase assessed as compound remaining in 100 mM pH 7.4 phosphate buffer at 37 degC after 6 hrs. Format: physicochemical. The settings on record: phosphate buffer without porcine liver esterase, read-out: Stability. Put shortly:
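Ester incubated without esterase in 100 mM phosphate buffer, pH 7.4, at 37 °C for 6 h. Percent compound remaining measured by RP-HPLC.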

Data set [5] in a line: Drug metabolism in presence of porcine liver esterase assessed as (S)-2-[2-(3,5-Diaminopentanoyl)-1-methylhydrazinyl]acetic acid.2TFA formation in 100 mM pH 7.4 phosphate buffer at 37 degC incubated for 1 to 4 hrs. Format: physicochemical. The settings on record: pig, isolated protein.
Data set [6] is described as follows: Drug metabolism in presence of porcine liver esterase assessed as (S)-2-[2-(3,5-Diaminopentanoyl)-1-methylhydrazinyl]acetic acid.2TFA formation in 100 mM pH 7.4 phosphate buffer at 37 degC. The settings on record: pig, isolated protein, TDE = time-dependent effect.
Data set [7] deals with COS-7. Kind of data set: Mutation read through activity in african green monkey COS7 cells transfected with dual-reporter plasmid encoding beta-galactosidase and luciferase genes connected with TGA-containing mouse mdx gene exon 23 nucleotide sequence as premature termination codon assessed as ratio of luciferase activity to beta-galactosidase activity at 25 to 200 uM incubated for 48 hrs at 37 degC relative to basal level. Format: functional, cell-based. The settings on record: Chlorocebus aethiops.

The subject of data set [8] is Escherichia coli. The experiment in a line: Toxicity against Escherichia coli NBRC3972. Format: functional.
In data set [9] the test system is Staphylococcus aureus. The experiment in a line: Toxicity against Staphylococcus aureus NBRC13276. The format is functional.

Turning to `CN(CC(=O)OCc1cccc(Br)c1)NC(=O)C[C@@H](N)CCN`, the Ratio in [1] is recorded as 3.75.

`COc1ccc(COC(=O)CN(C)NC(=O)C[C@@H](N)CCN)cc1`: in [1], the Ratio amounted to 3.25.

For the molecule `CN(CC(=O)OCc1cccc([N+](=O)[O-])c1)NC(=O)C[C@@H](N)CCN`, in data set [1], the Ratio was 3.21.

As for `CN[C@@H]1[C@@H](O)[C@@H](O[C@@H]2[C@@H](O)[C@H](O[C@H]3O[C@H]([C@@H](C)O)[C@@H](O)[C@H](O)[C@H]3N)[C@@H](N)C[C@H]2N)OC[C@]1(C)O` [GENETICIN], the Ratio in data set [1] is reported as 6.65.

With `CN(CC(=O)NCc1ccccc1)NC(=O)C[C@@H](N)CCN`, the Ratio in data set [1] is reported as 0.8.

As for `CN(CC(=O)OCc1cccc(Cl)c1)NC(=O)C[C@@H](N)CCN`, the Ratio in [2] is 1.23; in data set [1], 4.9; in data set [3], 3.58. Moreover, the remaining at 6 h in data set [4] turned out to be 94%. Also, the Drug metabolism result is on record as “metabolite_detected” in data set [5] and “tde” in data set [6].

On to `CCNC(=O)CN(C)NC(=O)C[C@@H](N)CCN`, for which, in [1], the Ratio is reported as 1.42.

Consider `CN(CC(=O)O)NC(=O)[C@@H](N)CN`, for which, in data set [1], the Ratio is 1.3.

`CN(CC(=O)OCc1ccc(Cl)cc1)NC(=O)C[C@@H](N)CCN`: the Ratio in data set [1] is 4.21.

For `CN(CC(=O)OCc1ccccc1Br)NC(=O)C[C@@H](N)CCN`, the Ratio in data set [1] is reported as 3.83.

As to `CN(CC(=O)OCc1ccccc1)NC(=O)C[C@@H](N)CCN`, the Ratio in [1] is 4.04.

On to `CN(CC(=O)O)NC(=O)C[C@H](N)C[C@@H](O)CN` [NEGAMYCIN], for which, in data set [1], the Ratio was determined as 1.81.

`CN(CC(=O)O)NC(=O)[C@@H](N)CCN`: in [1], the Ratio worked out at 1.07.

In the case of `CN(CC(=O)OCc1ccc(Br)cc1)NC(=O)C[C@@H](N)CCN`, the Ratio in data set [1] is on record as 2.98.

With `COc1cccc(COC(=O)CN(C)NC(=O)C[C@@H](N)CCN)c1`, the Ratio in [1] is given as 3.71.

For the molecule `COc1ccccc1COC(=O)CN(C)NC(=O)C[C@@H](N)CCN`, in data set [1], the Ratio is recorded as 3.1.

As to `CCOC(=O)CN(C)NC(=O)C[C@@H](N)CCN`, the Ratio in data set [1] was 2.08.

With `CN(CC(=O)O)NC(=O)[C@@H](N)CCCN`, in data set [1], the Ratio amounted to 0.99.

Regarding `CN(CC(=O)O)NC(=O)[C@@H](N)CCCCN`, in [1], the Ratio stood at 1.01.

As to `CN(CC(=O)O)NC(=O)C[C@@H](N)CCCCN`, the Ratio in [1] is reported as 2.05.

Regarding `CN(CC(=O)OCc1ccccc1[N+](=O)[O-])NC(=O)C[C@@H](N)CCN`, the Ratio in data set [1] was 4.51.

For `CN(CC(=O)O)NC(=O)C[C@@H](N)CCCN`, the Ratio in data set [1] is recorded as 2.94.

Consider `CN(CC(=O)OCc1ccccc1Cl)NC(=O)C[C@@H](N)CCN`, for which the Ratio in data set [1] was 3.34.

Regarding `CN(CC(=O)OCc1ccc([N+](=O)[O-])cc1)NC(=O)C[C@@H](N)CCN`, the Ratio in data set [1] came out at 3.05.

Take `CN(CC(=O)O)NC(=O)CC(N)CN` (single isomer, unassigned): the Ratio in [1] worked out at 1.49.

Usually MIC stands for the least concentration at which growth counts as inhibited. For the molecule `CN(CC(=O)O)NC(=O)C[C@@H](N)CCN`, in data set [7], the Activity result is “Dose-dependent effect”. Also, the MIC was ≥ 1020 µg/mL in data set [8] and 1020 µg/mL (≈ 4.69 mM) in data set [9]. The Ratio in data set [2] turned out to be 2.72; in data set [1], 4.28; in data set [3], 3.1.
